Measurements from ChEMBL document CHEMBL1158563, “Identification of benzimidazole-based inhibitors of the mitogen activated kinase-5 signaling pathway” (2010).

Assays:
[1] = target: T1, Dual specificity mitogen-activated protein kinase kinase 5 (Homo sapiens) (UniProt Q13163); experiment: Inhibition of EGF-induced MEK5-mediated ERK5 phosphorylation in human HEK293 cells at 10 uM treated after 30 mins EGF challenge measured after 30 mins by Western blot analysis relative to control; assay type: cell-based; design: scale not given: the % may be the effect or the level left
T1 sequence (whole entry): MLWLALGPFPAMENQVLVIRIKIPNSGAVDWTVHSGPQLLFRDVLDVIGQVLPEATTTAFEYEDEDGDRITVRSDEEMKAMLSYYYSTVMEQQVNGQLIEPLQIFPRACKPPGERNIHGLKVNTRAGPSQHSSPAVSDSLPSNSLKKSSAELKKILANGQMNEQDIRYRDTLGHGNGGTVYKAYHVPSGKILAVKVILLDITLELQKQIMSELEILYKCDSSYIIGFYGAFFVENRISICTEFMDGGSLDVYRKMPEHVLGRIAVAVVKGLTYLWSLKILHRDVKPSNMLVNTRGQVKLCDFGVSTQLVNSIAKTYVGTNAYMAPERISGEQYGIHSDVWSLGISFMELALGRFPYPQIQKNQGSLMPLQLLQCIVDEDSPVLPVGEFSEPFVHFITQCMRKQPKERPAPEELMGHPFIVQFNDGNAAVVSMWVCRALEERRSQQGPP
Procedure, shortened: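 HEK293 cells were grown in medium with 10% heat-inactivated FBS and 0.5% penicillin/streptomycin at 37 °C, 5% CO2. They were stimulated with 50 ng/mL EGF, then given 10 µM compound (final) 30 min later, and lysed 30 min after that in 1% Triton buffer. 60 µg protein was run on 10% SDS gels and blotted for pERK1/2 (1:1000) or pERK5 (1:500).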

CCRF-CEM = experiment: Cytotoxicity against human CCRF-CEM cells at 10 uM assessed as cell growth relative to control; assay type: functional; conditions: read-out: Activity
HL-60(TB) = experiment: Cytotoxicity against human HL-60(TB) cells at 10 uM assessed as cell growth relative to control; assay type: functional; conditions: read-out: Activity
K562 = experiment: Cytotoxicity against human K562 cells at 10 uM assessed as cell growth relative to control; assay type: functional; conditions: read-out: Activity
MOLT-4 = experiment: Cytotoxicity against human MOLT4 cells at 10 uM assessed as cell growth relative to control; assay type: functional; conditions: read-out: Activity
[2] = Cytotoxicity against human […] cells at 10 uM assessed as cell growth relative to control; assay type: functional; conditions: read-out: Activity
SR = experiment: Cytotoxicity against human SR cells at 10 uM assessed as cell growth relative to control; assay type: functional; conditions: read-out: Activity
A549 = experiment: Cytotoxicity against human A549 cells at 10 uM assessed as cell growth relative to control; assay type: functional; conditions: read-out: Activity
EKVX = experiment: Cytotoxicity against human EKVX cells at 10 uM assessed as cell growth relative to control; assay type: functional; conditions: read-out: Activity
HOP-62 = experiment: Cytotoxicity against human HOP62 cells at 10 uM assessed as cell growth relative to control; assay type: functional; conditions: read-out: Activity
HOP-92 = experiment: Cytotoxicity against human HOP92 cells at 10 uM assessed as cell growth relative to control; assay type: functional; conditions: read-out: Activity
NCI-H226 = experiment: Cytotoxicity against human NCI-H226 cells at 10 uM assessed as cell growth relative to control; assay type: functional; conditions: read-out: Activity
NCI-H23 = experiment: Cytotoxicity against human NCI-H23 cells at 10 uM assessed as cell growth relative to control; assay type: functional; conditions: read-out: Activity
NCI-H322M = experiment: Cytotoxicity against human NCI-H322M cells at 10 uM assessed as cell growth relative to control; assay type: functional; conditions: read-out: Activity
NCI-H460 = experiment: Cytotoxicity against human NCI-H460 cells at 10 uM assessed as cell growth relative to control; assay type: functional; conditions: read-out: Activity
NCI-H522 = experiment: Cytotoxicity against human NCI-H522 cells at 10 uM assessed as cell growth relative to control; assay type: functional; conditions: read-out: Activity
COLO 205 = experiment: Cytotoxicity against human COLO205 cells at 10 uM assessed as cell growth relative to control; assay type: functional; conditions: read-out: Activity
HCC 2998 = experiment: Cytotoxicity against human HCC2998 cells at 10 uM assessed as cell growth relative to control; assay type: functional; conditions: read-out: Activity
HCT-116 = experiment: Cytotoxicity against human HCT116 cells at 10 uM assessed as cell growth relative to control; assay type: functional; conditions: read-out: Activity
HCT-15 = experiment: Cytotoxicity against human HCT15 cells at 10 uM assessed as cell growth relative to control; assay type: functional; conditions: read-out: Activity
HT-29 = experiment: Cytotoxicity against human HT-29 cells at 10 uM assessed as cell growth relative to control; assay type: functional; conditions: read-out: Activity
KM12 = experiment: Cytotoxicity against human KM12 cells at 10 uM assessed as cell growth relative to control; assay type: functional; conditions: read-out: Activity
SW-620 = experiment: Cytotoxicity against human SW620 cells at 10 uM assessed as cell growth relative to control; assay type: functional; conditions: read-out: Activity
SF-268 = experiment: Cytotoxicity against human SF268 cells at 10 uM assessed as cell growth relative to control; assay type: functional; conditions: read-out: Activity
SF-295 = experiment: Cytotoxicity against human SF295 cells at 10 uM assessed as cell growth relative to control; assay type: functional; conditions: read-out: Activity
SF-539 = experiment: Cytotoxicity against human SF539 cells at 10 uM assessed as cell growth relative to control; assay type: functional; conditions: read-out: Activity
SNB-19 = experiment: Cytotoxicity against human SNB19 cells at 10 uM assessed as cell growth relative to control; assay type: functional; conditions: read-out: Activity
SNB-75 = experiment: Cytotoxicity against human SNB75 cells at 10 uM assessed as cell growth relative to control; assay type: functional; conditions: read-out: Activity
U-251 = experiment: Cytotoxicity against human U251 cells at 10 uM assessed as cell growth relative to control; assay type: functional; conditions: read-out: Activity
LOX IMVI = experiment: Cytotoxicity against human LOXIMVI cells at 10 uM assessed as cell growth relative to control; assay type: functional; conditions: read-out: Activity
Malme-3M = experiment: Cytotoxicity against human MALME-3M cells at 10 uM assessed as cell growth relative to control; assay type: functional; conditions: read-out: Activity
M14 = experiment: Cytotoxicity against human M14 cells at 10 uM assessed as cell growth relative to control; assay type: functional; conditions: read-out: Activity
MDA-MB-435 = experiment: Cytotoxicity against human MDA-MB-435 cells at 10 uM assessed as cell growth relative to control; assay type: functional; conditions: read-out: Activity
SK-MEL-2 = experiment: Cytotoxicity against human SK-MEL-2 cells at 10 uM assessed as cell growth relative to control; assay type: functional; conditions: read-out: Activity
SK-MEL-28 = experiment: Cytotoxicity against human SK-MEL-28 cells at 10 uM assessed as cell growth relative to control; assay type: functional; conditions: read-out: Activity
SK-MEL-5 = experiment: Cytotoxicity against human SK-MEL-5 cells at 10 uM assessed as cell growth relative to control; assay type: functional; conditions: read-out: Activity
UACC-257 = experiment: Cytotoxicity against human UACC257 cells at 10 uM assessed as cell growth relative to control; assay type: functional; conditions: read-out: Activity
UACC-62 = experiment: Cytotoxicity against human UACC62 cells at 10 uM assessed as cell growth relative to control; assay type: functional; conditions: read-out: Activity
IGROV-1 = experiment: Cytotoxicity against human IGROV1 cells at 10 uM assessed as cell growth relative to control; assay type: functional; conditions: read-out: Activity
OVCAR-3 = experiment: Cytotoxicity against human OVCAR-3 cells at 10 uM assessed as cell growth relative to control; assay type: functional; conditions: read-out: Activity
OVCAR-4 = experiment: Cytotoxicity against human OVCAR4 cells at 10 uM assessed as cell growth relative to control; assay type: functional; conditions: read-out: Activity
OVCAR-5 = experiment: Cytotoxicity against human OVCAR5 cells at 10 uM assessed as cell growth relative to control; assay type: functional; conditions: read-out: Activity
OVCAR-8 = experiment: Cytotoxicity against human OVCAR8 cells at 10 uM assessed as cell growth relative to control; assay type: functional; conditions: read-out: Activity
SK-OV-3 = experiment: Cytotoxicity against human SKOV3 cells at 10 uM assessed as cell growth relative to control; assay type: functional; conditions: read-out: Activity
786-0 = experiment: Cytotoxicity against human 786-0 cells at 10 uM assessed as cell growth relative to control; assay type: functional; conditions: read-out: Activity
A498 = experiment: Cytotoxicity against human A498 cells at 10 uM assessed as cell growth relative to control; assay type: functional; conditions: read-out: Activity
ACHN = experiment: Cytotoxicity against human ACHN cells at 10 uM assessed as cell growth relative to control; assay type: functional; conditions: read-out: Activity
CAKI-1 = experiment: Cytotoxicity against human Caki1 cells at 10 uM assessed as cell growth relative to control; assay type: functional; conditions: read-out: Activity
RXF 393 = experiment: Cytotoxicity against human RXF393 cells at 10 uM assessed as cell growth relative to control; assay type: functional; conditions: read-out: Activity
SN12C = experiment: Cytotoxicity against human SN12C cells at 10 uM assessed as cell growth relative to control; assay type: functional; conditions: read-out: Activity
TK-10 = experiment: Cytotoxicity against human TK10 cells at 10 uM assessed as cell growth relative to control; assay type: functional; conditions: read-out: Activity
UO-31 = experiment: Cytotoxicity against human UO31 cells at 10 uM assessed as cell growth relative to control; assay type: functional; conditions: read-out: Activity
DU-145 = experiment: Cytotoxicity against human DU145 cells at 10 uM assessed as cell growth relative to control; assay type: functional; conditions: read-out: Activity
MCF7 = experiment: Cytotoxicity against human MCF7 cells at 10 uM assessed as cell growth relative to control; assay type: functional; conditions: read-out: Activity
MDA-MB-231 = experiment: Cytotoxicity against human MDA-MB-231 cells at 10 uM assessed as cell growth relative to control; assay type: functional; conditions: read-out: Activity
[3] = Cytotoxicity against human Hs 578T cells at 10 uM assessed as cell growth relative to control; assay type: functional; conditions: read-out: Activity
BT-549 = experiment: Cytotoxicity against human BT549 cells at 10 uM assessed as cell growth relative to control; assay type: functional; conditions: read-out: Activity
T47D = experiment: Cytotoxicity against human T47D cells at 10 uM assessed as cell growth relative to control; assay type: functional; conditions: read-out: Activity
MDA-MB-468 = experiment: Cytotoxicity against human MDA-MB-468 cells at 10 uM assessed as cell growth relative to control; assay type: functional; conditions: read-out: Activity
NCI/ADR-RES = experiment: Cytotoxicity against human NCI/ADR-RES cells at 10 uM assessed as cell growth relative to control; assay type: functional; conditions: read-out: Activity

CCC(CO)Oc1cc(NCc2ccccc2)c2ncn(C3CCCC3)c2c1 (stereo not given)
Activity [1]: 132%

COc1cc(NCc2ccccc2)c2ncn(C(C)C)c2c1
growth at 10 µM (CCRF-CEM): 93.9% | growth at 10 µM (HL-60(TB)): 50.3% | growth at 10 µM (K562): 64.2% | growth at 10 µM (MOLT-4): 78.7% | growth at 10 µM [2]: 71.5% | growth at 10 µM (SR): 51.7% | growth at 10 µM (A549): 110% | growth at 10 µM (EKVX): 93.9% | growth at 10 µM (HOP-62): 101% | growth at 10 µM (HOP-92): 84.5% | growth at 10 µM (NCI-H226): 97.1% | growth at 10 µM (NCI-H23): 91.1% | growth at 10 µM (NCI-H322M): 115% | growth at 10 µM (NCI-H460): 107% | growth at 10 µM (NCI-H522): 87% | growth at 10 µM (COLO 205): 118% | growth at 10 µM (HCC 2998): 104% | growth at 10 µM (HCT-116): 103% | growth at 10 µM (HCT-15): 97.9% | growth at 10 µM (HT-29): 109% | growth at 10 µM (KM12): 104% | growth at 10 µM (SW-620): 146% | growth at 10 µM (SF-268): 125% | growth at 10 µM (SF-295): 138% | growth at 10 µM (SF-539): 96.2% | growth at 10 µM (SNB-19): 90.7% | growth at 10 µM (SNB-75): 92.3% | growth at 10 µM (U-251): 103% | growth at 10 µM (LOX IMVI): 115% | growth at 10 µM (Malme-3M): 49.2% | growth at 10 µM (M14): 109% | growth at 10 µM (MDA-MB-435): 122% | growth at 10 µM (SK-MEL-2): 91.6% | growth at 10 µM (SK-MEL-28): 125% | growth at 10 µM (SK-MEL-5): 122% | growth at 10 µM (UACC-257): 105% | growth at 10 µM (UACC-62): 97.3% | growth at 10 µM (IGROV-1): 92.5% | growth at 10 µM (OVCAR-3): 103% | growth at 10 µM (OVCAR-4): 80.6% | growth at 10 µM (OVCAR-5): 97.2% | growth at 10 µM (OVCAR-8): 98.7% | growth at 10 µM (SK-OV-3): 110% | growth at 10 µM (786-0): 96.8% | growth at 10 µM (A498): 106% | growth at 10 µM (ACHN): 105% | growth at 10 µM (CAKI-1): 97.2% | growth at 10 µM (RXF 393): 91.2% | growth at 10 µM (SN12C): 104% | growth at 10 µM (TK-10): 136% | growth at 10 µM (UO-31): 83.2% | growth at 10 µM (DU-145): 136% | growth at 10 µM (MCF7): 5.8% | growth at 10 µM (MDA-MB-231): 111% | growth at 10 µM [3]: 174% | growth at 10 µM (BT-549): 55.6% | growth at 10 µM (T47D): 80.1% | growth at 10 µM (MDA-MB-468): 36.5% | growth at 10 µM (NCI/ADR-RES): 96.5%
